Test results as given in ChEMBL document CHEMBL1141375, “Synthesis and cell-based activity of a potent and selective protein tyrosine phosphatase 1B inhibitor prodrug” (J Med Chem, 2007).

Columns and labels:
Format in all cases: functional, cell-based
[1] = biological target: Insulin receptor (Homo sapiens) (UniProt P06213); test: Increase in insulin-induced ERK phosphorylation in HepG2 cells after 60 mins at 20 nM
How it was run: (§1)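 Time course in subconfluent HepG2 cells. Preincubation with 20 nM prodrug for various periods (5, 20, 60 min), then 5 min with or without 100 nM insulin. Lysates resolved by SDS-PAGE, transferred to nitrocellulose and probed for phospho-IRβ and phospho-ERK1/2. Result expressed as increase in insulin-induced phosphorylation.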

[2] = biological target: Insulin receptor (Homo sapiens) (UniProt P06213); test: Increase in insulin-induced IRbeta phosphorylation in human HepG2 cells after 1 hr at 100 nM
How it was run: (§2)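 HepG2 (MEM, 2 mM L-glutamine, 1 mM pyruvate, 10% FBS, 5% CO2) grown to 60-80% confluence, serum-starved 5 h, exposed 1 h to prodrug (0, 5, 20, 100 nM), then 100 nM insulin or none for 5 min. Lysates run on SDS-PAGE, blotted with anti-phospho-IRβ (pY1162/1163) and anti-phospho-ERK1/2, β-actin loading control; bands quantified densitometrically as fold over insulin-only.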

[3] = biological target: Insulin receptor (Homo sapiens) (UniProt P06213); test: Increase in insulin-induced ERK phosphorylation in human HepG2 cells after 1 hr at 20 nM; how it was run: as §2
[4] = biological target: Insulin receptor (Homo sapiens) (UniProt P06213); test: Increase in insulin-induced IRbeta phosphorylation in HepG2 cells after 20 mins at 20 nM; how it was run: as §1
[5] = biological target: Insulin receptor (Homo sapiens) (UniProt P06213); test: Increase in insulin-induced IRbeta phosphorylation in HepG2 cells after 2 hrs at 20 nM
[6] = biological target: Insulin receptor (Homo sapiens) (UniProt P06213); test: Increase in insulin-induced IRbeta phosphorylation in human HepG2 cells after 1 hr at 20 nM; how it was run: as §2
[7] = biological target: Insulin receptor (Homo sapiens) (UniProt P06213); test: Increase in insulin-induced IRbeta phosphorylation in HepG2 cells after 60 mins at 20 nM; how it was run: as §1
[8] = biological target: Insulin receptor (Homo sapiens) (UniProt P06213); test: Increase in insulin-induced ERK phosphorylation in HepG2 cells after 20 mins at 20 nM
[9] = biological target: Insulin receptor (Homo sapiens) (UniProt P06213); test: Increase in insulin-induced ERK phosphorylation in human HepG2 cells after 1 hr at 100 nM; how it was run: as §2
[10] = biological target: Insulin receptor (Homo sapiens) (UniProt P06213); test: Increase in insulin-induced IRbeta phosphorylation in HepG2 cells after 5 mins at 20 nM; how it was run: as §1

Chain of Insulin receptor (Homo sapiens) (P06213 28-758 limits assumed): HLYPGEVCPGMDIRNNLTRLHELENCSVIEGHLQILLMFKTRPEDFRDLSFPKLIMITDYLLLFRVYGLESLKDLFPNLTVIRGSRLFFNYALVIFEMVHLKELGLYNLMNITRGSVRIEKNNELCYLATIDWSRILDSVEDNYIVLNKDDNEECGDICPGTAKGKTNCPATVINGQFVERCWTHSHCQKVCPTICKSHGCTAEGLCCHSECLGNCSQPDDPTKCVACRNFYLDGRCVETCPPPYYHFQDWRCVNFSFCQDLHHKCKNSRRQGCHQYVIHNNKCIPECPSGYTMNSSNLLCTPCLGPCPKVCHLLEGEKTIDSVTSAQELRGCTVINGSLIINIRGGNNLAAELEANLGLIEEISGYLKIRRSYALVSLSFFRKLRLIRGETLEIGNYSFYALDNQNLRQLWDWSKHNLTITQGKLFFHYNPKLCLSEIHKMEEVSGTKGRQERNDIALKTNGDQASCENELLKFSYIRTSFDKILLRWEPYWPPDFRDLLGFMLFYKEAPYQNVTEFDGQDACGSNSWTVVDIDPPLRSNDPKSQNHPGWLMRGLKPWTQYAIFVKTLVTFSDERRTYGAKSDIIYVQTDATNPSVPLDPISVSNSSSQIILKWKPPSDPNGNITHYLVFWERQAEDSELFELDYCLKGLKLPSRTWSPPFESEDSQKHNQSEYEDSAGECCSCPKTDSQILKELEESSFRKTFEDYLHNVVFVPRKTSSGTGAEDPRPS
Chain of Insulin receptor (Homo sapiens) (P06213 763-1382 limits assumed): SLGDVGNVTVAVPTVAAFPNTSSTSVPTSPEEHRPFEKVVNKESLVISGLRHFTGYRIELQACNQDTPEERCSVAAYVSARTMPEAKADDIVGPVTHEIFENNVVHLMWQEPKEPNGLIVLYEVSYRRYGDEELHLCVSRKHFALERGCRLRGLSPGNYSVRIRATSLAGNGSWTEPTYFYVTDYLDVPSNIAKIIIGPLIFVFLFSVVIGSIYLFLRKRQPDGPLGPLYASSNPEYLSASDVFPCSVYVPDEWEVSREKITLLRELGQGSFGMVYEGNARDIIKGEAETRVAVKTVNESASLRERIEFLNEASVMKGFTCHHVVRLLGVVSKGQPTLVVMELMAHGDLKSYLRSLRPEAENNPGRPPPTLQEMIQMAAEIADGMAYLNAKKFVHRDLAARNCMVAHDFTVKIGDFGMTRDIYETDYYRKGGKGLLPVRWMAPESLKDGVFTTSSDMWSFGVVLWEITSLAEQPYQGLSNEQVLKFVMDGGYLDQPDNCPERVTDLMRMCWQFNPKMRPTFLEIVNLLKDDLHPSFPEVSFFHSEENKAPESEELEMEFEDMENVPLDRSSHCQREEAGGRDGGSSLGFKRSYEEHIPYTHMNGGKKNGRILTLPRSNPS

Activity [1]: 50%
Activity [2]: 2.1
Activity [3]: 1.3
Activity [4]: 1.7
Activity [5]: 2.1
Activity [6]: 1.9
Activity [7]: 2
Activity [8]: 25%
Activity [9]: 1.6
Activity [10]: 35%
Structure (SMILES): CN(CCCCCl)P(=O)(OCc1ccc([N+](=O)[O-])o1)C(F)(F)c1ccc(CC(=O)N[C@@H](CC(=O)O)C(=O)N[C@@H](Cc2ccc(C(F)(F)P(=O)(OCc3ccc([N+](=O)[O-])o3)N(C)CCCCCl)cc2)C(N)=O)cc1 (stereo not given in full)
